Calls of active or inactive are those of the source. The rule behind the calls is not given here.
Key:
[1] = target: T1, Botulinum neurotoxin type A (Clostridium botulinum, UniProt P0DPI0); assay: Inhibition of Clostridium botulinum BoNT/A light chain (1 to 425 amino acids) by FRET method
In short: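 Recombinant truncated light chain (residues 1–425) at 37 nM, incubated with SNAPtide, a 13mer SNAP-25 pseudosubstrate carrying a FITC fluorophore and a DABCYL quencher. Cleavage read as FRET fluorescence.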

[2] = target: Botulinum neurotoxin type A (Clostridium botulinum) (UniProt P0DPI0); conditions: Hall A hyper
[3] = Cytotoxicity against human induced pluripotent stem cell-derived neurons at 1 mM; conditions: induced pluripotent stem cell-derived neuron, 1000 µM
[4] = target: T1, Botulinum neurotoxin type A; assay: Inhibition of Clostridium botulinum BoNT/A light chain (1 to 425 amino acids) by LC-MS analysis
[5] = target: T1, Botulinum neurotoxin type A; design: species or system Hall A hyper
[6] = target: Botulinum neurotoxin type A (Clostridium botulinum) (UniProt P0DPI0); conditions: Hall A hyper; remark: listed apart in the source
[7] = Cytotoxicity against human induced pluripotent stem cell-derived neurons at 150 uM; conditions: induced pluripotent stem cell-derived neuron
[8] = Cytotoxicity against human induced pluripotent stem cell-derived neurons at 200 uM; conditions: induced pluripotent stem cell-derived neuron
[9] = target: Botulinum neurotoxin type A (Clostridium botulinum) (UniProt P0DPI0); conditions: Hall A hyper; remark: listed apart in the source

T1 sequence (P0DPI0 2-448 limits assumed): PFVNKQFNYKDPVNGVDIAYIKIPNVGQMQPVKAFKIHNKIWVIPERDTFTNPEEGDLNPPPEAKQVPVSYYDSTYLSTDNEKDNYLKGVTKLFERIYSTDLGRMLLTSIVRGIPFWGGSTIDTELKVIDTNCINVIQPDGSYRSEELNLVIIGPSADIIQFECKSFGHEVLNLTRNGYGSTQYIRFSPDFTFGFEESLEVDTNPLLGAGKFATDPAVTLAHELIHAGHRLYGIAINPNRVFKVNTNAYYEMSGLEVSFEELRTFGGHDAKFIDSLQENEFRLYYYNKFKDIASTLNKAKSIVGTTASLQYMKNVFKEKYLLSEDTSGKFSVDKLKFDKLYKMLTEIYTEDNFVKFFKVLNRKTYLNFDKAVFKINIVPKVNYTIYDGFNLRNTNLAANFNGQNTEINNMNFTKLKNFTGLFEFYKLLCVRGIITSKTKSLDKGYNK
Botulinum neurotoxin type A (Clostridium botulinum), sequence (P0DPI0 2-448 limits assumed): as above

`O=C(CC(CCOCc1ccccc1)c1ccc(Cl)cc1Cl)NO` (stereo not drawn) showed an IC50 [1] of 2.9 µM.
Molecule `O=C(CC(CC(=O)NCCC1CC1)c1ccc(Cl)cc1Cl)NO` (stereo not drawn) has an IC50 [1] of 9.2 µM.
For `COc1ccc(CCNC(=O)CC(CC(=O)NO)c2ccc(Cl)cc2Cl)cc1` (stereo not drawn), the IC50 [1] was 6.7 µM.
For `O=C(CC(CCOCc1ccccc1)c1ccc(Cl)cc1Cl)NOC(=O)NCc1ccccc1` (stereo not drawn), the inhibition [2] was “inactive” and the Activity [3] was “Toxic”.
For `O=C(CC(CCOCCc1ccc(F)cc1)c1ccc(Cl)cc1Cl)NOC(=O)NCc1ccccc1` (stereo not drawn), the inhibition [2] was “inactive” and the Activity [3] was “Toxic”.
In the case of `O=C(CC(CC(=O)Nc1ccc(Br)cc1)c1ccc(Cl)cc1Cl)NO` (stereo not drawn), the IC50 [1] is reported as 6.4 µM.
`O=C(CC(CCOCC12CC3CC(CC(Br)(C3)C1)C2)c1ccc(Cl)cc1Cl)NO` (stereo not drawn) gave an IC50 [1] of 13 µM.
Work on `COc1cc(F)ccc1NC(=O)CC(CC(=O)NO)c1ccc(Cl)cc1Cl` (stereo not drawn) yielded a Ki [4] of 1 µM and an IC50 [1] of 1.1 µM.
For `O=C(CC(CCOCCc1ccc(F)cc1)c1ccc(Cl)cc1Cl)NO` (stereo not drawn), the Ki [4] was 2.1 µM and the IC50 [1] was 0.97 µM.
Molecule `O=C(CC(CC(=O)NCCc1ccc(F)cc1)c1ccc(Cl)cc1Cl)NO` (stereo not drawn) has an IC50 [1] of 2.6 µM.
With `Cc1ccccc1NC(=O)CC(CC(=O)NOC(=O)NCc1ccccc1)c1ccc(Cl)cc1Cl` (stereo not drawn) the EC50 [5] was 209 µM.
`O=C(CC(CC(=O)Nc1ccc(Br)cc1)c1ccc(Cl)cc1Cl)NOC(=O)NCc1ccccc1` (stereo not drawn) gave an EC50 [5] of 198 µM.
In the case of `O=C(/C=C/c1ccc(Cl)cc1Cl)NOC(=O)NCc1ccccc1`, the inhibition [6] is reported as “inactive” and the Activity [7] is reported as “Toxic”.
In the case of `O=C(CC(CCOCC12CC3CC(CC(Br)(C3)C1)C2)c1ccc(Cl)cc1Cl)NOC(=O)NCc1ccccc1` (stereo not drawn), the EC50 [5] is reported as > 1000 µM.
In the case of `Cc1ccccc1NC(=O)CC(CC(=O)NO)c1ccc(Cl)cc1Cl` (stereo not drawn), the IC50 [1] is reported as 2 µM.
For `C=CCOCCC(CC(=O)NO)c1ccc(Cl)cc1Cl` (stereo not drawn), the IC50 [1] was 5.4 µM.
For `O=C(CC(CCO)c1ccc(Cl)cc1Cl)NO` (stereo not drawn), the Activity [8] was “Non-toxic”.
For `O=C(CC(CCO)c1ccc(Cl)cc1Cl)NOC(=O)NCc1ccccc1` (stereo not drawn), the inhibition [9] was “Active”.

From ChEMBL document CHEMBL3102696, “Synthesis/biological evaluation of hydroxamic acids and their prodrugs as inhibitors for Botulinum neurotoxin A light chain” (Bioorg Med Chem, 2014)
